# Data from ChEMBL document CHEMBL3616458, “Synthesis of chiral ND-322, ND-364 and ND-364 derivatives as selective inhibitors of human gelatinase” (Bioorg Med Chem, 2015).
# Active and inactive are the calls of the source. No cut-off for these calls is given here.
# Key:
# [1] = biological target: T1, Aminopeptidase N (Sus scrofa) (UniProt P15145); assay: Inhibition of porcine kidney microsomal APN using L-Leu-para-nitroanilide as substrate at 10 uM incubated for 2 hrs prior to substrate addition measured after 30 mins by plate reader analysis relative to control
# T1 sequence (whole entry): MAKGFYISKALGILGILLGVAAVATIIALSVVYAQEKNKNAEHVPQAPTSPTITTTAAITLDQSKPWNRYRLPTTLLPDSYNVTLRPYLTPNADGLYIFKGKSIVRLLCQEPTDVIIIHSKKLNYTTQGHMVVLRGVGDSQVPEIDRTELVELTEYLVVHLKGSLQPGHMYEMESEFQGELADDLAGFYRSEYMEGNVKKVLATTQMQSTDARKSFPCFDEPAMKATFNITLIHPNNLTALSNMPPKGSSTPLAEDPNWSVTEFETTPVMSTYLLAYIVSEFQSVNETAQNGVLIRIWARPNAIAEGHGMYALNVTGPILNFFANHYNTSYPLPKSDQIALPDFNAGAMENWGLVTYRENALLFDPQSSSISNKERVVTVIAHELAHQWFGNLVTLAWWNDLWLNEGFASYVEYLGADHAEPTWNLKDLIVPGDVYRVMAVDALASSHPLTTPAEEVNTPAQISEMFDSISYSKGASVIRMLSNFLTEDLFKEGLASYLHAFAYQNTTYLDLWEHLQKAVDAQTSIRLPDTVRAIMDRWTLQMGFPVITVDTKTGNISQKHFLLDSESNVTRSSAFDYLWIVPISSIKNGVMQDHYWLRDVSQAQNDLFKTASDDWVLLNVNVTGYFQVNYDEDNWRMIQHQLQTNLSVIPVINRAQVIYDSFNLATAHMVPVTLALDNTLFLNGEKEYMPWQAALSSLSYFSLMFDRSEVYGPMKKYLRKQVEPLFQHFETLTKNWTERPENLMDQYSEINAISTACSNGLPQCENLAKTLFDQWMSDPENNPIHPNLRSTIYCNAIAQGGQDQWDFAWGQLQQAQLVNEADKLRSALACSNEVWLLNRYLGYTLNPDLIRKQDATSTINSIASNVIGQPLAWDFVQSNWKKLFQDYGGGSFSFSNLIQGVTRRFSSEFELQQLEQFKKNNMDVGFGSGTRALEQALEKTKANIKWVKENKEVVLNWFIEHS
# Method in brief: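 Porcine kidney microsomal aminopeptidase and inhibitors in 50 mM PBS pH 7.2, preincubated 2 h at 37 °C. L-Leu-p-nitroanilide substrate then added and incubated 30 min at 37 °C. Hydrolysis followed as absorbance change at 405 nm. Single-concentration % inhibition, mean of three experiments.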
# [2] = biological target: T2, Matrix metalloproteinase-9 (Homo sapiens, UniProt P14780); assay: Inhibition of human full length MMP9 using Mca-Pro-Leu-Gly-Leu-Dap(Dnp)-Ala-Arg-NH2 as substrate at 10 uM incubated for 2 hrs prior to testing measured for 15 mins by fluorometric analysis relative to control
# Method in brief: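 MMP9 (3 nM) preincubated 2 h with inhibitor. Substrate hydrolysis was then followed for 15 min, ex 328/em 393 nm, in 50 mM HEPES pH 7.5, 150 mM NaCl, 5 mM CaCl2, 0.01% Brij-35 and 1% DMSO. Single-concentration screen gave % inhibition. […] Both were means of three experiments.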
# [3] = biological target: Histone deacetylase (HDAC1 and HDAC2) (Homo sapiens) (UniProt Q13547+Q92769); assay: Inhibition of HDAC1/2 in human HeLa cells using Boc-Lys (acetyl)-AMC as substrate at 10 uM incubated for 2 hrs prior to substrate addition measured after 30 mins by fluorescence assay relative to control; assay type: cell-based
# Method in brief: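 HeLa nuclear extract (mainly HDAC1 and HDAC2) as enzyme source in 15 mM Tris–HCl pH 8.0 at 37 °C. Enzyme added to compound solutions, then Boc-Lys(acetyl)-AMC substrate and a further 30 min incubation. Developer containing trypsin and TSA added; fluorescence read 20 min later at 390/460 nm. Single-concentration % inhibition, mean of three experiments.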
# [4] = biological target: T2, Matrix metalloproteinase-9; assay: Inhibition of human full length MMP9 using Mca-Pro-Leu-Gly-Leu-Dap(Dnp)-Ala-Arg-NH2 as substrate incubated for 2 hrs prior to testing measured for 15 mins by fluorometric analysis
# [5] = biological target: 72 kDa type IV collagenase (Homo sapiens, UniProt P08253); assay: Inhibition of human full length MMP2 using Mca-Pro-Leu-Gly-Leu-Dap(Dnp)-Ala-Arg-NH2 as substrate incubated for 2 hrs prior to testing measured for 15 mins by fluorometric analysis
# 72 kDa type IV collagenase, sequence (P08253 whole entry): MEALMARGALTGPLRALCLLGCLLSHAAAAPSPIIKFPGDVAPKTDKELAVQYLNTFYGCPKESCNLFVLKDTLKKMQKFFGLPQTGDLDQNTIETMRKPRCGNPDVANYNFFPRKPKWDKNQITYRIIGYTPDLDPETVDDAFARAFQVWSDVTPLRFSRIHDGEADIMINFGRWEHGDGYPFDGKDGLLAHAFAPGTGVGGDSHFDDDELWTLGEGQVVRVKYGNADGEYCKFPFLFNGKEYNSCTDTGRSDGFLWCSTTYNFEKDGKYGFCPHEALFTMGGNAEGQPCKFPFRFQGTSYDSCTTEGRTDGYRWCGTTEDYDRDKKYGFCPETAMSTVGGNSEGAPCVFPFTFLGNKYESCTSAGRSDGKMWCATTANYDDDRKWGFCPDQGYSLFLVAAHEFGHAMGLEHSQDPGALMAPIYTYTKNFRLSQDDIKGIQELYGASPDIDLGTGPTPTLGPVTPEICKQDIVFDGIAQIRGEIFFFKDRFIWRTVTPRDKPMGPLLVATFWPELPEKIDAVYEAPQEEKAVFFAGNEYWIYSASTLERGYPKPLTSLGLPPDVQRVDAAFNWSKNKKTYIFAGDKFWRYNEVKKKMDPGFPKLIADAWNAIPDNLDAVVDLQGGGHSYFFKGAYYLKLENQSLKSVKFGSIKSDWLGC
# T2 sequence (P14780 whole entry): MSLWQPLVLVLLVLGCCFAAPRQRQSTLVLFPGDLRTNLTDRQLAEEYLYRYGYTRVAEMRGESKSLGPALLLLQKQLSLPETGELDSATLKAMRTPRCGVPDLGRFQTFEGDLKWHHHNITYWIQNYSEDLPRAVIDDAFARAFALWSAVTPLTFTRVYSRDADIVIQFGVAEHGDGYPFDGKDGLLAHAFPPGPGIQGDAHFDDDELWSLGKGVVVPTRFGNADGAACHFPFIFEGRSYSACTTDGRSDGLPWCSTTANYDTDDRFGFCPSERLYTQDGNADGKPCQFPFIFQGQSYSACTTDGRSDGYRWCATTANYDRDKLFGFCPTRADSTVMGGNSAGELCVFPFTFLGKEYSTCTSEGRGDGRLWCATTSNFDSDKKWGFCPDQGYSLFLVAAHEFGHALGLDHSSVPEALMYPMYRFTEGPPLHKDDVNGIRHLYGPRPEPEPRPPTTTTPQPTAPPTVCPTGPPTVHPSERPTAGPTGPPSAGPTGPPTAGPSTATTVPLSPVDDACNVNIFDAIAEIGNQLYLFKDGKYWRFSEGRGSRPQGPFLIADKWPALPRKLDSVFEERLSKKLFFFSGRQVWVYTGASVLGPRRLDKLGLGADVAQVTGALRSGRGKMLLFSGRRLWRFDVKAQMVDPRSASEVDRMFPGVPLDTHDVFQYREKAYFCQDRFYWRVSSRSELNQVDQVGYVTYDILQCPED
# Histone deacetylase (HDAC1 and HDAC2) (Homo sapiens), sequence (Q13547 whole entry, looked up): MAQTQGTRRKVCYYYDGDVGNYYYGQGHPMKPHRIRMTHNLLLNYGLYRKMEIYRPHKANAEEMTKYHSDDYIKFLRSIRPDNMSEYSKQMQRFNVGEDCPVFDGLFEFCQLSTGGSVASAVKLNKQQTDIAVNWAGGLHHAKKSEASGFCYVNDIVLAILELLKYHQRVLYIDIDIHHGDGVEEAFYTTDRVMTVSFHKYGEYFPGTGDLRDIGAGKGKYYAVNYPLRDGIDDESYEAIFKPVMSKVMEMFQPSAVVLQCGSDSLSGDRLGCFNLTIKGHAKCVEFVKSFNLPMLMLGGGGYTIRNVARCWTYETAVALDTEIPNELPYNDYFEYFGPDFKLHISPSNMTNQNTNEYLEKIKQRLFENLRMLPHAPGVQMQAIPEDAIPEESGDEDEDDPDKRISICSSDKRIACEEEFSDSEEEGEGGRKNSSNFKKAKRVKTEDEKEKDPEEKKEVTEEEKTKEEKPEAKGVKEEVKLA
# Histone deacetylase (HDAC1 and HDAC2) (Homo sapiens), sequence (Q92769 whole entry, looked up): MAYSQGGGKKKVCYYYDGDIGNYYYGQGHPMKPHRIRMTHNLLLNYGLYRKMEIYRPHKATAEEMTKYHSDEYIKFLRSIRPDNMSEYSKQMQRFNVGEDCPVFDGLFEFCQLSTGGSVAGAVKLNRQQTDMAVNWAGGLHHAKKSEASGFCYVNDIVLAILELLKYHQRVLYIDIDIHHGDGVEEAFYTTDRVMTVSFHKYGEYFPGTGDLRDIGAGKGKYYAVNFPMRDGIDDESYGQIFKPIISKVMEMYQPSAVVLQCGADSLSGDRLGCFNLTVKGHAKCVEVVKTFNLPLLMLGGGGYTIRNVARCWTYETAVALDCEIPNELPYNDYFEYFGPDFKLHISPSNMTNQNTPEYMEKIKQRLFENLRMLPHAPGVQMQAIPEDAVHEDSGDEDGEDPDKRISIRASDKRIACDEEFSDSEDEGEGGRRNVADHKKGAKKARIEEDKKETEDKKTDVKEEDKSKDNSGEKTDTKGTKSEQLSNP
SMILES,inhibition [1],inhibition [2] [%],inhibition [3],IC50 [4] [nM],IC50 [5] [nM]
Nc1ccc(Oc2ccc(S(=O)(=O)C[C@@H]3CS3)cc2)cc1,inactive,98.3,inactive,–,–
CC(=O)Nc1ccc(Oc2ccc([S@@+]([O-])C[C@@H]3CS3)cc2)cc1,inactive,23.7,inactive,–,–
"CC(=O)Nc1ccc(Oc2ccc([S+]([O-])C[C@@H]3CS3)cc2)cc1 (single isomer, unassigned)",inactive,3.4,inactive,–,–
CC(=O)Nc1ccc(Oc2ccc(S(=O)(=O)C[C@@H]3CS3)cc2)cc1,inactive,91.1,inactive,–,–
CC(=O)Nc1ccc(Oc2ccc([S@@+]([O-])C[C@H]3CS3)cc2)cc1,inactive,34.4,inactive,–,–
CC(=O)Nc1ccc(Oc2ccc(S(=O)(=O)CC3CS3)cc2)cc1 (racemic),inactive,97.2,inactive,–,–
Nc1ccc(Oc2ccc(S(=O)(=O)C[C@H]3CS3)cc2)cc1,inactive,97.4,inactive,–,–
CC(=O)Nc1ccc(Oc2ccc(S(=O)(=O)C[C@H]3CS3)cc2)cc1,inactive,96.2,inactive,–,–
"CC(=O)Nc1ccc(Oc2ccc([S+]([O-])C[C@H]3CS3)cc2)cc1 (single isomer, unassigned)",inactive,24.8,inactive,–,–
COc1ccc(S(=O)(=O)N(CC(=O)NO)CC(C)C)cc1,–,100,–,5.9,2
Nc1ccc(Oc2ccc(S(=O)(=O)CC3CS3)cc2)cc1 (racemic),inactive,96.7,inactive,–,–
